Experimental data: ChEMBL document CHEMBL1126246, “Ester and amide derivatives of E64c as inhibitors of platelet calpains” (J Med Chem, 1992)

Columns and labels:
[1] = target: T1, Calpain-1 catalytic subunit (Homo sapiens, UniProt P07384); test: The calpain inhibitory activity(I 50) was measured as ability to enter the platelet and inhibit calpain in the intact cells(assay 3); (+)indicates substantial inhibition by 5-44 uM; type: cell-based
T1 sequence (P07384 whole entry): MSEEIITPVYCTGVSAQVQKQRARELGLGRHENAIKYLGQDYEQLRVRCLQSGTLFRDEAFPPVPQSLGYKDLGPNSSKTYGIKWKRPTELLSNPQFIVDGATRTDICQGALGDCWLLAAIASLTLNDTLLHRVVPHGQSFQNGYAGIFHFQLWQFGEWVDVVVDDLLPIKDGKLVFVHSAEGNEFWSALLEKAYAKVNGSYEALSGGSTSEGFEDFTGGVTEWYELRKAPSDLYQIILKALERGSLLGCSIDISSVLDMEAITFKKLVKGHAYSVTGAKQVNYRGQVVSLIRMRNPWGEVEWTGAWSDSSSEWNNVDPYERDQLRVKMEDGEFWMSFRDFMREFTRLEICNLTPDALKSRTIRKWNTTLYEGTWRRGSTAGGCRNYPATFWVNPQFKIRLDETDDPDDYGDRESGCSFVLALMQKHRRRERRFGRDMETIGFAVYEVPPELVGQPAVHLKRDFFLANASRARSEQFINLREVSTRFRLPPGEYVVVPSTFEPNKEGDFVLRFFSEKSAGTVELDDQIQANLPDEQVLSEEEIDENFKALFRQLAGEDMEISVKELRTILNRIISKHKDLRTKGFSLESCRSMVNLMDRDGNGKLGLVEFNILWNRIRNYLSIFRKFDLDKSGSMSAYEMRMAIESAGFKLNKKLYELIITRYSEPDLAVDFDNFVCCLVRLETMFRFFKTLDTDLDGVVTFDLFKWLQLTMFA
Method in brief: (§1)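 Washed human platelets (6 × 10⁸/mL, Hank's buffer) were preincubated with compound in DMSO at 30 °C for 15 min. Final concentrations were 0.8, 5.5, 44 or 440 μM. A23187 plus CaCl₂ was added for 10 min at room temperature. Samples were boiled in SDS sample buffer with leupeptin, run on 8% SDS-PAGE and stained with Coomassie. Loss of actin-binding protein and talin was scored.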

[2] = target: T1, Calpain-1 catalytic subunit; test: The ability of compound to inhibit calpain in a preparation of lysed platelets was measured with a caseinolytic assay(assay 1); (+) indicates the compound was inhibitory, but I50 was not determined
[3] = target: T1, Calpain-1 catalytic subunit; test: The calpain inhibitory activity(I 50) was measured as ability to enter the platelet to inhibit calpain after cell lysis(assay 2); conditions: read-out: I50
Method in brief: (§2)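 Washed human platelets (7 × 10⁸/mL, Hank's) were exposed to inhibitor for 15 min at 30 °C. Cells were diluted in Tyrode-HEPES pH 7.4, pelleted twice to remove free drug, resuspended in Hank's and equilibrated 3 min. They were then lysed with Triton X-100 plus CaCl₂ and [³H]casein for 20 min at 30 °C. TCA-soluble counts were measured. I50 came from a five-concentration line.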

[4] = target: T1, Calpain-1 catalytic subunit; test: The ability of compound to inhibit calpain in a preparation of lysed platelets was measured with a caseinolytic assay(assay 1); conditions: read-out: I50
Method in brief: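 Washed human platelets (6 × 10⁸/mL) in Hank's solution were preincubated with inhibitor at 30 °C for 3 min. CaCl₂, Triton X-100 and [³H]casein were then added and incubated 20 min at 30 °C. The reaction was stopped with TCA, and TCA-soluble radioactivity was counted. I50 was estimated from fractional inhibition at five inhibitor concentrations.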

[5] = target: T1, Calpain-1 catalytic subunit; test: The calpain inhibitory activity(I 50) was measured as ability to enter the platelet and inhibit calpain in the intact cells(assay 3); (-)indicates little inhibition by 444 uM; type: cell-based; method in brief: as §1
[6] = target: T1, Calpain-1 catalytic subunit; test: The calpain inhibitory activity(I 50) was measured as ability to enter the platelet to inhibit calpain after cell lysis(assay 2); (-)indicates little inhibition by 444 uM; method in brief: as §2

| Compound | I50 [1] | I50 [2] | IC50 [3] [nM] | IC50 [4] [nM] | I50 [5] | I50 [6] |
| --- | --- | --- | --- | --- | --- | --- |
| CC(C)CCNC(=O)[C@H](CC(C)C)NC(=O)[C@H]1O[C@@H]1C(=O)Oc1ccc2[nH]cc(CCNC(=O)OC(C)(C)C)c2c1 | substantial inhibition by 5-44 uM |  | 2000 | 2000 |  |  |
| CC(C)CCNC(=O)[C@H](CC(C)C)NC(=O)[C@H]1O[C@@H]1C(=O)OCC(Br)(Br)Br | substantial inhibition by 5-44 uM | substantial inhibition by 5-44 uM | 5000 |  |  |  |
| CC(C)CCNC(=O)[C@H](CC(C)C)NC(=O)[C@H]1O[C@@H]1C(=O)OCC(F)(F)F | substantial inhibition by 5-44 uM | substantial inhibition by 5-44 uM | 2000 |  |  |  |
| CC(C)CCNC(=O)[C@H](CC(C)C)NC(=O)[C@H]1O[C@@H]1C(=O)OCCBr | substantial inhibition by 5-44 uM |  | 2000 | 1000 |  |  |
| CCOC(=O)[C@H]1O[C@@H]1C(=O)N[C@@H](CC(C)C)C(=O)NCCC(C)C [ALOXISTATIN] | substantial inhibition by 5-44 uM |  | 4000 | 4000 |  |  |

Other lines, results leading:

| I50 [1] | I50 [2] | IC50 [3] [nM] | IC50 [4] [nM] | I50 [5] | I50 [6] | Compound |
| --- | --- | --- | --- | --- | --- | --- |
| substantial inhibition by 5-44 uM | substantial inhibition by 5-44 uM | 6000 |  |  |  | CC(C)CCNC(=O)[C@H](CC(C)C)NC(=O)[C@H]1O[C@@H]1C(=O)OCCI |
|  |  | 4000 | 6000 | Little inhibition |  | CC(C)CCNC(=O)[C@H](CC(C)C)NC(=O)[C@H]1O[C@@H]1C(=O)NCCc1c[nH]c2ccc(O)cc12 |
|  |  |  | 100000 | Little inhibition |  | CCCCC(COC(=O)[C@H]1O[C@@H]1C(=O)N[C@@H](CC(C)C)C(=O)NCCC(C)C)NC(=O)[C@H](CC(C)C)NC(=O)OCc1ccccc1 (stereo partly drawn) |
| substantial inhibition by 5-44 uM |  | 300 | 2000 |  |  | CC(C)CCNC(=O)[C@H](CC(C)C)NC(=O)[C@H]1O[C@@H]1C(=O)OCCCl |
| substantial inhibition by 5-44 uM | substantial inhibition by 5-44 uM | 2000 |  |  |  | CC(C)CCNC(=O)[C@H](CC(C)C)NC(=O)[C@H]1O[C@@H]1C(=O)OCc1ccccc1Cl |
| substantial inhibition by 5-44 uM |  | 3000 | 500 |  |  | CC(C)CCNC(=O)[C@H](CC(C)C)NC(=O)[C@H]1O[C@@H]1C(=O)OCCF |
| substantial inhibition by 5-44 uM |  | 1000 | 700 |  |  | CC(C)CCNC(=O)[C@H](CC(C)C)NC(=O)[C@H]1O[C@@H]1C(=O)OCC(Cl)(Cl)Cl |
|  |  |  | 40 | Little inhibition | Little inhibition | CC(C)CCNC(=O)[C@H](CC(C)C)NC(=O)[C@H]1O[C@@H]1C(=O)O [E-64C] |
